Laboratory results published in ChEMBL document CHEMBL2380293, “Design, synthesis, and biological evaluation of novel histone deacetylase 1 inhibitors through click chemistry” (Bioorg Med Chem Lett, 2013).
pIC50: −log10 of the molar value. Calls of active or inactive are those of the source. No cut-off for these calls is given here.

Legend:
A549 [1] = assay: Growth inhibition of human A549 cells at 10 uM by MTT assay; type: functional, cell-based
Outline: (§1)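 MTT cell growth read-out, with SAHA as the positive control. GI50 values are means of three experiments. 10 μM was the concentration tested for scoring absence of activity.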

Histone deacetylase 1 [2] = biological target: T1, Histone deacetylase 1 (Homo sapiens, UniProt Q13547); assay: Inhibition of human recombinant HDAC1 incubated for 10 mins prior to substrate addition measured after 60 mins by spectrophotometric analysis
BGC-823 [3] = assay: Growth inhibition of human BGC823 cells at 10 uM by MTT assay; type: functional, cell-based; outline: as §1
[4] = biological target: T2, Histone deacetylase 7 (Homo sapiens) (UniProt Q8WUI4); assay: Inhibition of human recombinant HDAC7 at 10 uM incubated for 10 mins prior to substrate addition measured after 60 mins by spectrophotometric analysis
T2 sequence (whole entry): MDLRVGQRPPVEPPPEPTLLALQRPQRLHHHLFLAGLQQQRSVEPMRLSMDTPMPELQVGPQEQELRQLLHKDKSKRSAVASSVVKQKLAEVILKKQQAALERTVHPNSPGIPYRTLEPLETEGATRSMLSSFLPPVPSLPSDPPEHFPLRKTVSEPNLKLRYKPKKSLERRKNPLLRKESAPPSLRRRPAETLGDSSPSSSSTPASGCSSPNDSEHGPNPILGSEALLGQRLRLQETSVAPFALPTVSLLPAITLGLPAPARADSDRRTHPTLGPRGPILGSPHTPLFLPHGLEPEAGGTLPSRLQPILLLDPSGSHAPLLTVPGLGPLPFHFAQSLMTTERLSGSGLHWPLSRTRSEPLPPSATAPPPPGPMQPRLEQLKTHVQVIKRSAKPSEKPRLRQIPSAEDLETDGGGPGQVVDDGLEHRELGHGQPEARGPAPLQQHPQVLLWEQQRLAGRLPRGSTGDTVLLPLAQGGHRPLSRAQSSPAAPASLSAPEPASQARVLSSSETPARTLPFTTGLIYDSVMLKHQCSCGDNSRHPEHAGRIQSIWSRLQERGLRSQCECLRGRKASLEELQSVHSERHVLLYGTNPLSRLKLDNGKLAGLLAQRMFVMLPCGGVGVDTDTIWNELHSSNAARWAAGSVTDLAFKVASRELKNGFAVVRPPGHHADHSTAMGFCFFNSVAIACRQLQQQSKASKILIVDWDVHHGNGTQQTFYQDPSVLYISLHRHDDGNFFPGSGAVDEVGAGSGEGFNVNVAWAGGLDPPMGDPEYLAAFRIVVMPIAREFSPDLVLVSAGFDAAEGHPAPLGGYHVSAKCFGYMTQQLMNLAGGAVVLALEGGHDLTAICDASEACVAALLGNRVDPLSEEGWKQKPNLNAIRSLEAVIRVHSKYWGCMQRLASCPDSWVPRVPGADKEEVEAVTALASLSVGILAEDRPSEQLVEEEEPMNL
Outline: (§2)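 Enzyme IC50 values are means of three experiments, with SAHA run as the positive control. Absence of activity was judged at 10 μM.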

DU-145 [5] = assay: Growth inhibition of human DU145 cells by MTT assay; type: functional
HeLa [6] = assay: Growth inhibition of human HeLa cells at 10 uM by MTT assay; type: functional, cell-based; outline: as §1
HT-1080 [7] = assay: Growth inhibition of human HT1080 cells by MTT assay; type: functional; conditions: Homo sapiens, HT-1080; outline: as §1
HUVEC [8] = assay: Growth inhibition of HUVEC at 10 uM by MTT assay; type: functional, cell-based; conditions: Homo sapiens; outline: as §1
A-431 [9] = assay: Growth inhibition of human A431 cells at 10 uM by MTT assay; type: functional, cell-based; outline: as §1
DU-145 [10] = assay: Growth inhibition of human DU145 cells at 10 uM by MTT assay; type: functional, cell-based; outline: as §1
A549 [11] = assay: Growth inhibition of human A549 cells by MTT assay; type: functional
HT-1080 [12] = assay: Growth inhibition of human HT1080 cells at 10 uM by MTT assay; type: functional, cell-based; outline: as §1
A-431 [13] = assay: Growth inhibition of human A431 cells by MTT assay; type: functional
BGC-823 [14] = assay: Growth inhibition of human BGC823 cells by MTT assay; type: functional
HUVEC [15] = assay: Growth inhibition of HUVEC by MTT assay; type: functional; conditions: Homo sapiens
HeLa [16] = assay: Growth inhibition of human HeLa cells by MTT assay; type: functional
Histone deacetylase 1 [17] = biological target: T1, Histone deacetylase 1; assay: Inhibition of human recombinant HDAC1 at 10 uM incubated for 10 mins prior to substrate addition measured after 60 mins by spectrophotometric analysis; outline: as §2

T1 sequence (Q13547 whole entry): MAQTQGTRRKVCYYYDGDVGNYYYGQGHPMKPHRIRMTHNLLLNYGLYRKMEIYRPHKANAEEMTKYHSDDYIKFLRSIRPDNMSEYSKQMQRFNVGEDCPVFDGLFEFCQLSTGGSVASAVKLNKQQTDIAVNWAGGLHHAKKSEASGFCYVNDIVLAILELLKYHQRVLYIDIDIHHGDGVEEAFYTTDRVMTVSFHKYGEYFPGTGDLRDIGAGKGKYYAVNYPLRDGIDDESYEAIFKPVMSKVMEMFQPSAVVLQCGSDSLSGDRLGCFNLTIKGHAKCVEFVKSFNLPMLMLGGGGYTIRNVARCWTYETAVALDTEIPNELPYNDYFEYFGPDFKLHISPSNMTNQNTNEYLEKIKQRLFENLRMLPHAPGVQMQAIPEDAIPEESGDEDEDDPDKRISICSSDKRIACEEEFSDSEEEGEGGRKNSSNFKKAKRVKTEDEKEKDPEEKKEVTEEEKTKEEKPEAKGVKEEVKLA

With `O=C(CCCCc1cn(Cc2ccc3ccccc3n2)nn1)NO` the “growth inhibition (GI)” value (A549 [1]) was “inactive”, the pIC50 (Histone deacetylase 1 [2]) was 6.61 and the “growth inhibition (GI)” value (BGC-823 [3]) was “inactive”. The inhibition [4] was “inactive”, the GI50 (DU-145 [5]) was 4.06 µM and the “growth inhibition (GI)” value (HeLa [6]) was “inactive”. The GI50 (HT-1080 [7]) was 10.2 µM, the “growth inhibition (GI)” value (HUVEC [8]) was “inactive” and the “growth inhibition (GI)” value (A-431 [9]) was “inactive”.

`O=C(CCCCc1cn(Cc2ccc(C(F)(F)F)cc2)nn1)NO` was tested, and the pIC50 (Histone deacetylase 1 [2]) was 6.36 and the inhibition [4] was “inactive”.

In the case of `O=C(CCCCn1cc(-c2ccccc2)nn1)NO`, the “growth inhibition (GI)” value (DU-145 [10]) was “inactive”, the GI50 (A549 [11]) was 7.69 µM and the pIC50 (Histone deacetylase 1 [2]) was 5.29. For the same compound, the “growth inhibition (GI)” value (BGC-823 [3]) was “inactive”, the “growth inhibition (GI)” value (HT-1080 [12]) was “inactive” and the “growth inhibition (GI)” value (HeLa [6]) was “inactive”. The “growth inhibition (GI)” value (HUVEC [8]) was “inactive” and the “growth inhibition (GI)” value (A-431 [9]) was “inactive”.

With `COc1ccc(Cn2cc(CCCCC(=O)NO)nn2)cc1` the pIC50 (Histone deacetylase 1 [2]) was 5.73 and the inhibition [4] was “inactive”.

For `COc1cc(Cn2cc(CCCCC(=O)NO)nn2)cc(OC)c1`, the “growth inhibition (GI)” value (A549 [1]) was “inactive”, the pIC50 (Histone deacetylase 1 [2]) was 6.60 and the “growth inhibition (GI)” value (BGC-823 [3]) was “inactive”. The inhibition [4] was “inactive”, the GI50 (DU-145 [5]) was 7.89 µM and the “growth inhibition (GI)” value (HeLa [6]) was “inactive”. The GI50 (HT-1080 [7]) was 8.04 µM, the “growth inhibition (GI)” value (HUVEC [8]) was “inactive” and the GI50 (A-431 [13]) was 6.8 µM.

`COc1cc(Br)c(Cn2cc(CCCCC(=O)NO)nn2)cc1OC` was tested, and the “growth inhibition (GI)” value (DU-145 [10]) was “inactive”, the “growth inhibition (GI)” value (A549 [1]) was “inactive” and the pIC50 (Histone deacetylase 1 [2]) was 6.06. For the same compound, the “growth inhibition (GI)” value (BGC-823 [3]) was “inactive”, the inhibition [4] was “inactive” and the “growth inhibition (GI)” value (HT-1080 [12]) was “inactive”. The “growth inhibition (GI)” value (HeLa [6]) was “inactive”, the “growth inhibition (GI)” value (HUVEC [8]) was “inactive” and the GI50 (A-431 [13]) was 17.3 µM.

With `Cc1ccccc1Cn1cc(CCCCC(=O)NO)nn1` the pIC50 (Histone deacetylase 1 [2]) was 5.98 and the inhibition [4] was “inactive”.

In the case of `O=C(CCCCc1cn(Cc2ccc(-c3ccccc3)cc2)nn1)NO`, the GI50 (A549 [11]) was 2.15 µM, the GI50 (BGC-823 [14]) was 1.8 µM and the GI50 (HUVEC [15]) was 5.48 µM. The pIC50 (Histone deacetylase 1 [2]) was 6.69, the inhibition [4] was “inactive” and the GI50 (DU-145 [5]) was 1.21 µM. The GI50 (HT-1080 [7]) was 2.69 µM, the GI50 (HeLa [16]) was 3.72 µM and the GI50 (A-431 [13]) was 2.99 µM.

For `O=C(CCCCc1cn(Cc2ccc3c(c2)OCO3)nn1)NO`, the pIC50 (Histone deacetylase 1 [2]) was 5.72 and the inhibition [4] was “inactive”.

For `Cc1cc(C)cc(Cn2cc(CCCCC(=O)NO)nn2)c1`, the “growth inhibition (GI)” value (DU-145 [10]) was “inactive”, the “growth inhibition (GI)” value (A549 [1]) was “inactive” and the pIC50 (Histone deacetylase 1 [2]) was 6.57. For the same compound, the “growth inhibition (GI)” value (BGC-823 [3]) was “inactive”, the inhibition [4] was “inactive” and the “growth inhibition (GI)” value (HeLa [6]) was “inactive”. For the same compound, the GI50 (HT-1080 [7]) was 8.65 µM, the “growth inhibition (GI)” value (HUVEC [8]) was “inactive” and the “growth inhibition (GI)” value (A-431 [9]) was “inactive”.

In the case of `O=C(CCCCc1cn(Cc2c(Br)cc(Br)cc2Br)nn1)NO`, the inhibition [4] was “inactive” and the inhibition (Histone deacetylase 1 [17]) was “inactive”.

In the case of `CC(C)(C)c1ccc(Cn2cc(CCCCC(=O)NO)nn2)cc1`, the “growth inhibition (GI)” value (A549 [1]) was “inactive”, the pIC50 (Histone deacetylase 1 [2]) was 6.22 and the “growth inhibition (GI)” value (BGC-823 [3]) was “inactive”. For the same compound, the inhibition [4] was “inactive”, the GI50 (DU-145 [5]) was 7.2 µM and the “growth inhibition (GI)” value (HeLa [6]) was “inactive”. For the same compound, the GI50 (HT-1080 [7]) was 7.37 µM, the “growth inhibition (GI)” value (HUVEC [8]) was “inactive” and the “growth inhibition (GI)” value (A-431 [9]) was “inactive”.

For `O=C(CCCCc1cn(Cc2ccc(Oc3ccccc3)cc2)nn1)NO`, the GI50 (BGC-823 [14]) was 7.77 µM, the “growth inhibition (GI)” value (A549 [1]) was “inactive” and the pIC50 (Histone deacetylase 1 [2]) was 6.91. For the same compound, the inhibition [4] was “inactive”, the GI50 (DU-145 [5]) was 4.49 µM and the “growth inhibition (GI)” value (HeLa [6]) was “inactive”. The GI50 (HT-1080 [7]) was 7.69 µM and the GI50 (A-431 [13]) was 9.03 µM.

For `N#Cc1ccc(Cn2cc(CCCCC(=O)NO)nn2)cc1`, the pIC50 (Histone deacetylase 1 [2]) was 6.15 and the inhibition [4] was “inactive”.

With `O=C(CCCCc1cn(Cc2ccccc2Cn2cc(CCCCC(=O)NO)nn2)nn1)NO` the pIC50 (Histone deacetylase 1 [2]) was 6.09 and the inhibition [4] was “inactive”.
